Columns and labels:
[1] = molecular target: T1, Tyrosine-protein phosphatase non-receptor type 11 (Homo sapiens, UniProt Q06124); assay: Inhibition of GST-tagged SHP2 PTP domain (unknown origin) using phospho-EGFR Asp-Ala-Asp-Glu-Tyr[PO3H2]-Leu-Ile-Pro-Gln-Gln-Gly as substrate preincubated for 30 mins before substrate addition measured after 30 mins by phosphatase activity assay
T1 sequence (Q06124 whole entry): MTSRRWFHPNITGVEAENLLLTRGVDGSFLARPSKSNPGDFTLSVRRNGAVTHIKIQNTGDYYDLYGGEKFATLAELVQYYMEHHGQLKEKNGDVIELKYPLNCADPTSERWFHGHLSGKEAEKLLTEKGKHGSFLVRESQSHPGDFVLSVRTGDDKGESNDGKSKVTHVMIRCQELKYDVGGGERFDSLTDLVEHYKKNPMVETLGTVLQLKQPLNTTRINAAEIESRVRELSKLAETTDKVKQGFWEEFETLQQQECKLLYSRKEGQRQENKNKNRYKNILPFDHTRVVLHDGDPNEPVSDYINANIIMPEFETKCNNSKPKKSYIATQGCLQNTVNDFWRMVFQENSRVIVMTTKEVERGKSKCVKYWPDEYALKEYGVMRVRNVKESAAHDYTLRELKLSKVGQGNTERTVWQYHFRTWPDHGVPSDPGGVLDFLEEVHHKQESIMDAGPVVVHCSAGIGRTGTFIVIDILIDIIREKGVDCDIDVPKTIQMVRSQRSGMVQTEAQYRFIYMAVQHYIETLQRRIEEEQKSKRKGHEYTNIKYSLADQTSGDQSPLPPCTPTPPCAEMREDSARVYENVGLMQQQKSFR
Procedure, shortened: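 GST-SHP2 PTP domain fusion, purified in-house, 0.5 µg per reaction. Buffer 25 mM Tris-HCl pH 7.4, 50 mM NaCl, 5 mM DTT, 2.5 mM EDTA. Inhibitor pre-incubation at room temperature; substrate 0.2 mM final; reaction at 30°C. Free phosphate by Malachite Green, OD620 read after 10 min. IC50 from 6 (or 5) concentrations, three independent experiments.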

[2] = molecular target: T2, Receptor-type tyrosine-protein phosphatase C (Homo sapiens, UniProt P08575); assay: Inhibition of GST-tagged CD45 (unknown origin) using phospho-EGFR Asp-Ala-Asp-Glu-Tyr[PO3H2]-Leu-Ile-Pro-Gln-Gln-Gly as substrate preincubated for 30 mins before substrate addition measured after 30 mins by phosphatase activity assay
T2 sequence (P08575 whole entry): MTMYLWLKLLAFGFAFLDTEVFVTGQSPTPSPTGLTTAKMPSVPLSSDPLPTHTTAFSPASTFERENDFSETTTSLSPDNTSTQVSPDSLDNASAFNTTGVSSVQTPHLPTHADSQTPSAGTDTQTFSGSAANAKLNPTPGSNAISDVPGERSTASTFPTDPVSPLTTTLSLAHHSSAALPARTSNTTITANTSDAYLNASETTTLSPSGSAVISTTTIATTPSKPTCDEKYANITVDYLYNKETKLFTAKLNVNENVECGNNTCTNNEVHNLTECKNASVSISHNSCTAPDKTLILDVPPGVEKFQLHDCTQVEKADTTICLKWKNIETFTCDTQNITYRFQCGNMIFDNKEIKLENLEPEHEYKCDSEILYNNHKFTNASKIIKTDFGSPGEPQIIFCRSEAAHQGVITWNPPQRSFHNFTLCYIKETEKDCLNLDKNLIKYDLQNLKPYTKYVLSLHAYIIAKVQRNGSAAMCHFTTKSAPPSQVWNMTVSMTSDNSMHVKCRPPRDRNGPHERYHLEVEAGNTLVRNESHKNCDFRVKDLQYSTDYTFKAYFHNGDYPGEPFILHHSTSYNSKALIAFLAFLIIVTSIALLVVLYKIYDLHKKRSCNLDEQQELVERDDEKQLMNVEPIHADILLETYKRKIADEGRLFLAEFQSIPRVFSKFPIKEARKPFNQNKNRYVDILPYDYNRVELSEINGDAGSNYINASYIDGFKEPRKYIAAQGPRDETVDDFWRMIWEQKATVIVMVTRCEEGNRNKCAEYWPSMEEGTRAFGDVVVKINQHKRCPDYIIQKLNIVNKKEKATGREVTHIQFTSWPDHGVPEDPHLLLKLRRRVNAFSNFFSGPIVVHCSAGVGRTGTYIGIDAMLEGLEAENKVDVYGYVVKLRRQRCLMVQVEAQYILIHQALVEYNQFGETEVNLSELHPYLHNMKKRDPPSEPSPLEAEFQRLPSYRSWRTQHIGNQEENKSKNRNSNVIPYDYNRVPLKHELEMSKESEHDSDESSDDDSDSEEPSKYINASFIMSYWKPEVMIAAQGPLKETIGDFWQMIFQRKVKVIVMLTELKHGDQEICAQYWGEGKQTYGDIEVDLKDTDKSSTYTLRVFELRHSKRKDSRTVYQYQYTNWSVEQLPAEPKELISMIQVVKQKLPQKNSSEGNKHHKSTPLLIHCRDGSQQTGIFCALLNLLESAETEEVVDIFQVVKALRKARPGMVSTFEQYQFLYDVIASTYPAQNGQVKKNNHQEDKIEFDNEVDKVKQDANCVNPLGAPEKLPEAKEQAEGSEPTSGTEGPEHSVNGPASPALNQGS
Procedure, shortened: (§1)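 In-house SHP1 or purchased GST-CD45 cytoplasmic domain, GST-LAR, GST-TC-PTP preincubated with compound (6 concentrations) in 25 mM Tris-HCl pH 7.4, 50 mM NaCl, 5 mM DTT, 2.5 mM EDTA, room temperature 30 min. Phospho-EGFR pTyr1018 peptide added to 0.2 mM final, 30°C 30 min; released phosphate by Malachite Green, OD620. Three independent experiments.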

[3] = molecular target: T3, Tyrosine-protein phosphatase non-receptor type 2 (Homo sapiens, UniProt P17706); assay: Inhibition of GST-tagged TC-PTP (unknown origin) using phospho-EGFR Asp-Ala-Asp-Glu-Tyr[PO3H2]-Leu-Ile-Pro-Gln-Gln-Gly as substrate preincubated for 30 mins before substrate addition measured after 30 mins by phosphatase activity assay; procedure, shortened: as §1
T3 sequence (P17706 whole entry): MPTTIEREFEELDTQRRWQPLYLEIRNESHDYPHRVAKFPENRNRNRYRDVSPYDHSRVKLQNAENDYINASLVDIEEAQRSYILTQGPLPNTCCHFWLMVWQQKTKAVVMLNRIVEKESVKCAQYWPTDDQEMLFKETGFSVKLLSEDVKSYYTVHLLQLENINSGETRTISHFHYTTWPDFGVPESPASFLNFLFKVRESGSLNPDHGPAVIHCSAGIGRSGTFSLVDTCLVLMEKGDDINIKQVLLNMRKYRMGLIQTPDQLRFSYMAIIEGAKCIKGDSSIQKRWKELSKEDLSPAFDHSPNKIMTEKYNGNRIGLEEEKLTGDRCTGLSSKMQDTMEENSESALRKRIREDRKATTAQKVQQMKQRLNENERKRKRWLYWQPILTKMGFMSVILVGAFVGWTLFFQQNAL

[4] = molecular target: T1, Tyrosine-protein phosphatase non-receptor type 11; assay: Inhibition of wild type GST-tagged full-length SHP2 (unknown origin) using phospho-EGFR Asp-Ala-Asp-Glu-Tyr[PO3H2]-Leu-Ile-Pro-Gln-Gln-Gly as substrate preincubated for 30 mins before substrate addition measured after 30 mins by phosphatase activity assay
Procedure, shortened: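 Wild-type full-length SHP2 was purified recombinant and run like the in-house GST-SHP2 assay. It was preincubated with compound 30 min at room temperature in Tris-HCl pH 7.4 buffer with NaCl, DTT and EDTA. Phospho-EGFR peptide was then added to 0.2 mM and incubated 30 min at 30°C, with Malachite Green read-out at OD620. Triplicates from one of three repeat experiments.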

[5] = molecular target: Tyrosine-protein phosphatase non-receptor type 11 (Homo sapiens, UniProt Q06124, E76K); assay: Inhibition of GST-tagged full-length SHP2 E76K mutant (unknown origin) using phospho-EGFR Asp-Ala-Asp-Glu-Tyr[PO3H2]-Leu-Ile-Pro-Gln-Gln-Gly as substrate preincubated for 30 mins before substrate addition measured after 30 mins by phosphatase activity assay
Chain of Tyrosine-protein phosphatase non-receptor type 11 (Homo sapiens, UniProt Q06124, E76K) (Q06124 as listed by the source E76K): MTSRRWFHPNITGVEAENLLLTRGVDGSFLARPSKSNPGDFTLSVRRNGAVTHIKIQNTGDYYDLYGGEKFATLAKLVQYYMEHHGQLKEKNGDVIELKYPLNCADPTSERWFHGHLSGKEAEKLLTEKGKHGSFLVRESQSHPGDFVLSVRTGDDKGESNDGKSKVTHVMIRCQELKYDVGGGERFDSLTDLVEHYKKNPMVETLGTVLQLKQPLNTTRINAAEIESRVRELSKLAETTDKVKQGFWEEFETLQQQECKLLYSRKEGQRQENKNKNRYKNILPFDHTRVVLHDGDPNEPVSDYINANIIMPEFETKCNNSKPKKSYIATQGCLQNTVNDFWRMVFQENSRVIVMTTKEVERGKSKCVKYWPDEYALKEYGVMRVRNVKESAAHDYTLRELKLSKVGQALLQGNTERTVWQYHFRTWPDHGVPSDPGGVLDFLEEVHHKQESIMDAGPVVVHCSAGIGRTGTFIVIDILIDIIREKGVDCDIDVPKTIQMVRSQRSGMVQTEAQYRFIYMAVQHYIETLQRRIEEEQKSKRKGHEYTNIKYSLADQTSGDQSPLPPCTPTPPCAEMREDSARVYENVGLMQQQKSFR

[6] = molecular target: T4, Tyrosine-protein phosphatase non-receptor type 1 (Homo sapiens, UniProt P18031); assay: Inhibition of GST-tagged PTP1B (unknown origin) using phospho-EGFR Asp-Ala-Asp-Glu-Tyr[PO3H2]-Leu-Ile-Pro-Gln-Gln-Gly as substrate preincubated for 30 mins before substrate addition measured after 30 mins by phosphatase activity assay
T4 sequence (P18031 whole entry): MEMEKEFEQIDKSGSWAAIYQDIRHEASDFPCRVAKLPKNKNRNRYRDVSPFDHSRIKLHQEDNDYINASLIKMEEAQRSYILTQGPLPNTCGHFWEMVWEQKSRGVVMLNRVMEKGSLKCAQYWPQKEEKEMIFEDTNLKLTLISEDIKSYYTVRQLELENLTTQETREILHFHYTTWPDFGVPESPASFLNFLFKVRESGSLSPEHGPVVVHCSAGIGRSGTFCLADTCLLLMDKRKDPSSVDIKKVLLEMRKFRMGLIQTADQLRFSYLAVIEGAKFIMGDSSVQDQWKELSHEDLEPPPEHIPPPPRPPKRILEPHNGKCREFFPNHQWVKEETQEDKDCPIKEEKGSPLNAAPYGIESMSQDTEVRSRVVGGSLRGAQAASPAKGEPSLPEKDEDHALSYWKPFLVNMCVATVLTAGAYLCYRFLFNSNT
Procedure, shortened: (§2)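 GST-fusion phosphatase, purified in-house or commercial (MEG2 purchased). Enzyme and compound preincubated 30 min at room temperature in 25 mM Tris-HCl pH 7.4, 50 mM NaCl, 5 mM DTT, 2.5 mM EDTA. EGFR pTyr1018 peptide then added to 0.2 mM final and incubated 30 min at 30°C. Released phosphate read with Malachite Green at OD620 after 10 min. IC50 from 6 concentrations, three independent experiments.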

[7] = molecular target: Receptor-type tyrosine-protein phosphatase F (Homo sapiens, UniProt P10586); assay: Inhibition of GST-tagged LAR (unknown origin) using phospho-EGFR Asp-Ala-Asp-Glu-Tyr[PO3H2]-Leu-Ile-Pro-Gln-Gln-Gly as substrate preincubated for 30 mins before substrate addition measured after 30 mins by phosphatase activity assay; procedure, shortened: as §1
Chain of Receptor-type tyrosine-protein phosphatase F (P10586 whole entry, the tested form may be a part): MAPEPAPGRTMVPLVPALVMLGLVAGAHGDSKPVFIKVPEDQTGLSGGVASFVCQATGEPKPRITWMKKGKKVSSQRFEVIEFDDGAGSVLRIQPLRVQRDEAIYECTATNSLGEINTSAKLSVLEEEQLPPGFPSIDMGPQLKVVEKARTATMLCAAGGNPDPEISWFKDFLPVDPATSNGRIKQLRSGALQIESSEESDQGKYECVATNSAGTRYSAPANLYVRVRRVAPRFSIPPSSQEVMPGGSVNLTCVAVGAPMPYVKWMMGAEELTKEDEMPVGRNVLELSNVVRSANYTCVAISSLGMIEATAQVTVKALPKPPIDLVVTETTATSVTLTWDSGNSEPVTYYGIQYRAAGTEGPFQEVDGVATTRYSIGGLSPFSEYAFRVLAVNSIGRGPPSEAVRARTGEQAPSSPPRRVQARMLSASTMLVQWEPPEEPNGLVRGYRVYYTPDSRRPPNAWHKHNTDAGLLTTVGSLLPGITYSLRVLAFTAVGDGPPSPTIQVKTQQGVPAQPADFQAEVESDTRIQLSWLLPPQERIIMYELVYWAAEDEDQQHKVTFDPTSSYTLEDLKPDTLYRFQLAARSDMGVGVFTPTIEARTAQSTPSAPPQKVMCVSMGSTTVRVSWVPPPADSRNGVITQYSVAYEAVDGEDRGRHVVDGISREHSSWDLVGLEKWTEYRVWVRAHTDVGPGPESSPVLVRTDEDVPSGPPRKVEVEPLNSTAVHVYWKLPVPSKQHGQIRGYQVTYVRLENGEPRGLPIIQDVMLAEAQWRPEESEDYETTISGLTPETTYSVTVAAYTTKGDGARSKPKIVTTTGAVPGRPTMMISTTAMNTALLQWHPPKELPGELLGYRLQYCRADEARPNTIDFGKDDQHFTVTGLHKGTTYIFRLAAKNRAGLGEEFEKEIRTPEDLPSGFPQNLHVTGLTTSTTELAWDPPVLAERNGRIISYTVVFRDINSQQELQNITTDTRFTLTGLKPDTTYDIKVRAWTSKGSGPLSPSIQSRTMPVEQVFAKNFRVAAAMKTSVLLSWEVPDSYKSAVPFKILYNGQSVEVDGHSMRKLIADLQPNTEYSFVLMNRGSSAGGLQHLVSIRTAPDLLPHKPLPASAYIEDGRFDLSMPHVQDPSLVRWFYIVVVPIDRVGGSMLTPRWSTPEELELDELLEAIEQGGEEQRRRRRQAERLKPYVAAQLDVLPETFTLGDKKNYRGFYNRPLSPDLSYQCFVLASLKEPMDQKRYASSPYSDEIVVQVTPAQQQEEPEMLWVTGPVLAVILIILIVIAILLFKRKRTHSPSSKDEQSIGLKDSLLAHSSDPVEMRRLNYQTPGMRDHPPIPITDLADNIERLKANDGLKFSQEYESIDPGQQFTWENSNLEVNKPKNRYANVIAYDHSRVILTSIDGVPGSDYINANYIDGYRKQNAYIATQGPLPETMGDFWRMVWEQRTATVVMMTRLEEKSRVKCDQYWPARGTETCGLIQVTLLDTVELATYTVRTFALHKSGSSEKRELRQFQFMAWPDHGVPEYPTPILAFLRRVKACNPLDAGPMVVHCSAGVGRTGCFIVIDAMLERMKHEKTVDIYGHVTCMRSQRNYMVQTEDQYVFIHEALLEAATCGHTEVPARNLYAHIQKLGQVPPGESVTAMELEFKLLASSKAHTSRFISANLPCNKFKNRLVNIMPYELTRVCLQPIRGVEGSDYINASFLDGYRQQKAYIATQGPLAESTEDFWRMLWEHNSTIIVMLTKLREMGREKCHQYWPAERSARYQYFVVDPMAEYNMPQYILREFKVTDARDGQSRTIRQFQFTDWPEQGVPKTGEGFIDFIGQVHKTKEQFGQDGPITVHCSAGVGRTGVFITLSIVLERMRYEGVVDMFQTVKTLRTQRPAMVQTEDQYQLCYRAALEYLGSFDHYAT

[8] = molecular target: Tyrosine-protein phosphatase non-receptor type 6 (Homo sapiens, UniProt P29350); assay: Inhibition of GST-tagged SHP1 PTP domain (unknown origin) using phospho-EGFR Asp-Ala-Asp-Glu-Tyr[PO3H2]-Leu-Ile-Pro-Gln-Gln-Gly as substrate preincubated for 30 mins before substrate addition measured after 30 mins by phosphatase activity assay; procedure, shortened: as §1
Chain of Tyrosine-protein phosphatase non-receptor type 6 (P29350 whole entry, the tested form may be a part): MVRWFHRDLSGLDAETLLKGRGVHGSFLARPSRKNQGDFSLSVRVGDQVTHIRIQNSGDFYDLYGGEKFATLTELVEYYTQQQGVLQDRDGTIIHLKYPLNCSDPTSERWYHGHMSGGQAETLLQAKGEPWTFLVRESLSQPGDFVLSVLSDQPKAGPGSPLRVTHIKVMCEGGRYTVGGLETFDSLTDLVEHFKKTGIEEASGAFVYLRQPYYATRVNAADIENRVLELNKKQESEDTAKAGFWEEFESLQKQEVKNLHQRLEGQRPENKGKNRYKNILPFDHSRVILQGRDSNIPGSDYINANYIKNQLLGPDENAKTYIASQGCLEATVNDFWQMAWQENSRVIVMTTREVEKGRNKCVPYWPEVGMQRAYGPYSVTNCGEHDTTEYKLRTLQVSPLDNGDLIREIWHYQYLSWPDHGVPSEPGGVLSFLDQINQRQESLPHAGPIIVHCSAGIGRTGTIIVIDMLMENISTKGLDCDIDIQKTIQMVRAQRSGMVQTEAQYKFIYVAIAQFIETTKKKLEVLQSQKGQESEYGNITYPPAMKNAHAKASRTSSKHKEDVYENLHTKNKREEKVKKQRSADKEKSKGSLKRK

[9] = molecular target: T5, Tyrosine-protein phosphatase non-receptor type 9 (Homo sapiens, UniProt P43378); assay: Inhibition of GST-tagged MEG2 (unknown origin) using phospho-EGFR Asp-Ala-Asp-Glu-Tyr[PO3H2]-Leu-Ile-Pro-Gln-Gln-Gly as substrate preincubated for 30 mins before substrate addition measured after 30 mins by phosphatase activity assay; procedure, shortened: as §2
T5 sequence (P43378 whole entry): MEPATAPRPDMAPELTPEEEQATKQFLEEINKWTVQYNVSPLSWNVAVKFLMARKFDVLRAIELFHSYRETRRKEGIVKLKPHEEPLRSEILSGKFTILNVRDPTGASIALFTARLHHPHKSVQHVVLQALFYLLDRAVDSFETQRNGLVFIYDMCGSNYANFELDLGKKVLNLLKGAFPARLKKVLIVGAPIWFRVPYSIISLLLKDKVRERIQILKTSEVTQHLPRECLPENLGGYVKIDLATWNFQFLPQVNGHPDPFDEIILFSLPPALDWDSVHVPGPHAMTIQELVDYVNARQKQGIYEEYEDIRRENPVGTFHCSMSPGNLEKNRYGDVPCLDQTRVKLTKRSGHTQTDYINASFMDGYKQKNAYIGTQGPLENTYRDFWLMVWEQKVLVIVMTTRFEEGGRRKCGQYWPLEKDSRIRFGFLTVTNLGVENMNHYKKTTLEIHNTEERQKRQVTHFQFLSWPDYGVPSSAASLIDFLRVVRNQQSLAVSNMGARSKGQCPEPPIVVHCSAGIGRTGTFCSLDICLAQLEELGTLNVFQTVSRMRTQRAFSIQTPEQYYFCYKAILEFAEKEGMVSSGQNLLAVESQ

[10] = Growth inhibition of IL3-stimulated mouse BA/F3 cells after 48 hrs by CellTiter 96 assay; format: functional, cell-based; conditions: BaF3, 48 h
Procedure, shortened: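 Ba/F3 cells seeded 5 × 10^3 per well in RPMI-1640 with 10% FBS and mouse IL-3 (1.0 ng/mL), grown overnight, then exposed to compound or matching DMSO for 48 h. Viable cells counted by tetrazolium-based one-solution proliferation reagent. Triplicates per experiment, three experiments; mean±S.E.M.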

| Compound | IC50 [1] | IC50 [2] | IC50 [3] | IC50 [4] | IC50 [5] | IC50 [6] | IC50 [7] | IC50 [8] | IC50 [9] | IC50 [10] |
| --- | --- | --- | --- | --- | --- | --- | --- | --- | --- | --- |
| C[C@H]1COC2=C1C(=O)C(=O)c1c2ccc2c1CCCC2(C)C [CRYPTOTANSHINONE] | 22.5 µM | 41.4 µM | 55.7 µM | 45.2 µM | 23.9 µM | 33.5 µM | 36.9 µM | 39.5 µM | 59.4 µM | 17.2 µM |
| Cc1cccc2c3c(ccc12)C1=C(C(=O)C3=O)[C@@H](C)CO1 [DIHYDROTANSHINONE I] | 3.94 µM |  |  |  |  |  |  | 3.67 µM |  |  |
| Cc1coc2c1C(=O)C(=O)c1c-2ccc2c1CCCC2(C)C [TANSHINONE IIA] | 2.59 µM |  |  |  |  |  |  | 2.14 µM |  |  |
| Cc1coc2c1C(=O)C(=O)c1c-2ccc2c(C)cccc12 [TANSHINONE I] | 2.57 µM |  |  |  |  |  |  | 1.97 µM |  |  |

Source: ChEMBL document CHEMBL2429837, “Identification of cryptotanshinone as an inhibitor of oncogenic protein tyrosine phosphatase SHP2 (PTPN11)” (J Med Chem, 2013)
